Assay [1] has as its system Punta Toro virus. Kind of assay: Antiviral activity against 500 PFU Punta Toro virus Adames infected C57BL/6 mouse assessed as mean serum ALT levels at 25 mg/kg, po twice daily administered 4 hrs before viral challenge measured on day 4 of viral infection. The class given is functional. The gist of the method: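 C57BL/6 mice received subcutaneous PTV, then oral gavage twice daily for 5–7 days. T-705 was given in 0.4% CMC and ribavirin in saline. Five mice per group (10 placebo) were killed on day 3 or 4, and serum was collected. ALT activity was measured by kinetic assay. Three sham-infected mice set baselines.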

In assay [2] the test system is Punta Toro virus. The experiment in a line: Antiviral activity against Punta Toro virus Adames infected Syrian golden hamster assessed as mean viral titer per 0.1 mL of serum at 15 mg/kg, po twice daily administered 4 hrs before viral challenge measured on day 4 of viral infection. In kind it is functional.
Assay [3] deals with Punta Toro virus. Kind of assay: Antiviral activity against 500 PFU Punta Toro virus Adames infected C57BL/6 mouse assessed as protection against viral infection at 10 mg/kg, po twice daily for 5 to 7 days twice daily administered 4 hrs before viral challenge. In kind it is functional. The gist of the method: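 PTV was inoculated subcutaneously into mice in groups of 15 (25–30 placebo). Dosing was by oral gavage twice daily for 5–7 days, with T-705 suspended in 0.4% CMC and ribavirin in saline. Remaining animals were observed 21–28 days for survival and day of death. Test doses had first been checked for tolerance in uninfected animals.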

Assay [4] has as its system Punta Toro virus. Kind of assay: Antiviral activity against Punta Toro virus Adames infected Syrian golden hamster assessed as animals with detectable virus level in serum at 60 mg/kg, po twice daily administered 4 hrs before viral challenge measured on day 4 of viral infection. The class given is functional.
Assay [5] deals with Punta Toro virus. Kind of assay: Antiviral activity against 500 PFU Punta Toro virus Adames infected C57BL/6 mouse assessed as mean serum ALT levels at 100 mg/kg, po twice daily administered 4 hrs before viral challenge measured on day 4 of viral infection. The class given is functional. The gist of the method: (§1)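 Subcutaneous PTV infection was followed by oral gavage twice daily with drug suspended in 0.4% CMC. Serum was collected from 5 sacrificed mice per group (10 placebo) on day 3 or 4. ALT activity was measured by kinetic assay, and sham-infected mice set the baselines.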

The subject of assay [6] is Punta Toro virus. Kind of assay: Antiviral activity against Punta Toro virus Adames infected Syrian golden hamster assessed as mean serum ALT levels at 15 mg/kg, po twice daily administered 4 hrs before viral challenge measured on day 4 of viral infection. In kind it is functional.
For assay [7], the system named is Punta Toro virus. The experiment in a line: Antiviral activity against 5000 PFU Punta Toro virus Adames infected C57BL/6 mouse assessed as mean viral titer per 0.1 mL of serum at 10 mg/kg, po twice daily administered 24 hrs post viral challenge measured on day 3 of viral infection. In kind it is functional. Put shortly:
(§2)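 Mice were infected subcutaneously with PTV and dosed by oral gavage twice daily; 5 per group (10 placebo) were killed on day 3 or 4. Liver homogenate or serum was serially diluted onto triplicate LLC-MK2 monolayers, and CPE was read 6–8 days later. 50% endpoints gave log10 CCID50 per 0.1 g liver or 0.1 ml serum. Detection range was 2.8–9.5; undetectable samples were assigned <2.8.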

Assay [8] concerns Enterovirus C. The experiment in a line: Antiviral activity against Poliovirus. The class given is functional, organism-based.
Assay [9] concerns Junin virus. The experiment in a line: Antiviral activity against Junin virus Candid-1 assessed as reduction of 1 log10 unit viral titer yields after 7 to 8 days. In kind it is functional. The following applies: Mammarenavirus juninense.
Assay [10] has as its system Pichinde virus. The experiment in a line: Antiviral activity against Pichinde virus An 4763 infected Syrian golden hamster assessed as animals with detectable virus level in liver at 30 mg/kg, po twice daily for 7 days administered 4 hrs before viral-challenge measured on day 7 of viral infection. The class given is functional.
Assay [11] concerns Punta Toro virus. The experiment in a line: Antiviral activity against Punta Toro virus Adames infected Syrian golden hamster assessed as mean viral titer per 0.1 g of liver at 30 mg/kg, […] measured on day 4 of viral infection. The class given is functional. The following applies: route oral.
Assay [12] deals with Punta Toro virus. Kind of assay: Antiviral activity against Punta Toro virus Adames infected Syrian golden hamster assessed as animals with detectable virus level in serum at 15 mg/kg, po twice daily administered 4 hrs before viral challenge measured on day 4 of viral infection. The class given is functional.
Assay [13] has as its system Pichinde virus. Kind of assay: Antiviral activity against Pichinde virus An 4763 infected Syrian golden hamster assessed as mean viral titer per 0.1 mL of serum at 20 mg/kg, po twice daily for 7 days administered 72 hrs post viral-challenge measured on day 7 of viral infection. In kind it is functional. The gist of the method:
(§3)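 Hamsters (groups of 15, placebo 25-30) were dosed orally by gavage twice daily (drug suspended in 0.4% CMC) after bilateral intraperitoneal challenge with 65 PFU. Five per group were killed on day 7. Liver homogenate or serum was serially diluted onto triplicate B-SC-1 wells, CPE was read at 6-8 days, and the 50% endpoint was taken. Range was 2.8-9.5 log10 CCID50/0.1 g or 0.1 ml, with undetectable assigned <2.8.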

Assay [14] concerns Pichinde virus. The experiment in a line: Antiviral activity against Pichinde virus An 4763 infected Syrian golden hamster assessed as mean day of death at 60 mg/kg, po twice daily for 7 days administered 4 hrs before viral-challenge. In kind it is functional.
In assay [15] the test system is Punta Toro virus. Kind of assay: Antiviral activity against 500 PFU Punta Toro virus Adames infected C57BL/6 mouse assessed as mean viral titer per 0.1 g of liver at 25 mg/kg, po administered 4 hrs before viral challenge measured on day 4 of viral infection. The class given is functional. Put shortly:
as §2

For assay [16], the system named is Punta Toro virus. The experiment in a line: Antiviral activity against 500 PFU Punta Toro virus Adames infected C57BL/6 mouse assessed as mean viral titer per 0.1 mL of serum at 10 mg/kg, po twice daily administered 24 hrs post viral challenge measured on day 3 of viral infection. The class given is functional. Put shortly: as §2
Assay [17] has as its system Punta Toro virus. Kind of assay: Antiviral activity against Punta Toro virus Adames infected Syrian golden hamster assessed as survival at 60 mg/kg, po twice daily for 6 days administered 4 hrs before viral challenge. In kind it is functional.
In assay [18] the test system is Pichinde virus. The experiment in a line: Antiviral activity against Pichinde virus An 4763 infected Syrian golden hamster assessed as animals with detectable virus level in serum at 15 mg/kg, po twice daily for 7 days administered 4 hrs before viral-challenge measured on day 7 of viral infection. In kind it is functional. Put shortly: as §3
In assay [19] the test system is Punta Toro virus. The experiment in a line: Antiviral activity against 50 PFU Punta Toro virus Adames infected C57BL/6 mouse assessed as mean serum ALT levels at 30 mg/kg, po twice daily administered 24 hrs post viral challenge measured on day 3 of viral infection. In kind it is functional. Put shortly: as §1
Assay [20] relates to Punta Toro virus. Kind of assay: Antiviral activity against 500 PFU Punta Toro virus Adames infected C57BL/6 mouse assessed as mean viral titer per 0.1 mL of serum at 30 mg/kg, po twice daily administered 24 hrs post viral challenge measured on day 3 of viral infection. The class given is functional. Put shortly: as §2
For assay [21], the system named is Pichinde virus. The experiment in a line: Antiviral activity against Pichinde virus An 4763 infected Syrian golden hamster assessed as animals with detectable virus level in liver at 40 mg/kg, po twice daily for 7 days administered 4 hrs before viral-challenge measured on day 7 of viral infection. In kind it is functional.
For assay [22], the system named is Pichinde virus. The experiment in a line: Antiviral activity against Pichinde virus An 4763 infected Syrian golden hamster assessed as mean viral titer per 0.1 mL of serum at 50 mg/kg, po twice daily for 7 days administered 72 hrs post viral-challenge measured on day 7 of viral infection. In kind it is functional. Put shortly: as §3
In assay [23] the test system is Punta Toro virus. The experiment in a line: Antiviral activity against Punta Toro virus Adames infected Syrian golden hamster assessed as mean viral titer per 0.1 g of liver at 60 mg/kg, po twice daily administered 4 hrs before viral challenge measured on day 4 of viral infection. The class given is functional.
Assay [24] concerns Punta Toro virus. Kind of assay: Antiviral activity against 500 PFU Punta Toro virus Adames infected C57BL/6 mouse assessed as mean viral titer per 0.1 mL of serum at 5 mg/kg, po twice daily administered 4 hrs before viral challenge measured on day 3 of viral infection. The class given is functional. The gist of the method:
as §2

This is an account of results in ChEMBL document CHEMBL1154414, “In vitro and in vivo activities of T-705 against arenavirus and bunyavirus infections” (Antimicrob Agents Chemother, 2007).

Usually EC50 stands for the concentration at which the effect is half-maximal. One may read the EC90 as the point of the concentration-response curve where the effect stands at 90%.

SMILES strings stand for the structures.

For `NC(=O)c1nc(F)cnc1O` [FAVIPIRAVIR], the Activity in [1] was determined as 69 IU/L; in assay [3], 90%; in [4] it was 20%; in assay [5], 33 IU/L; in assay [6], 204 IU/L; in assay [10] it was 100%. The Activity is 100% in assay [12]; 22 days in assay [14]; 80% in [18]; 199 IU/L in assay [19]; 20% in assay [21]. Further, the log10CCID50 is given as <4.1 in assay [2]; <5.2 in [7]; <3.5 in assay [11]; >8.6 in assay [13]; <2.8 in assay [15]; 7.1 in assay [16]. Besides, the log10CCID50 in assay [20] is <5.1; in assay [22], 6.6; in assay [23], <3.4; in [24], 7.2. Moreover, the EC50 in assay [8] came to 31 µM. In addition, the EC90 in assay [9] was determined as 7 µM. Moreover, the survival at 60 mg/kg in assay [17] was determined as 90%.
For `NC(=O)c1ncn([C@@H]2O[C@H](CO)[C@@H](O)[C@H]2O)n1` [RIBAVIRIN], the log10CCID50 in assay [7] is 5.9; in assay [11] it was <2.8; in assay [13], 6.8; in [16] it was 6.7; in assay [20], <5; in [22] it was 6. Also, the figures for the Activity in [19] and in assay [21] were 131 IU/L and 20%, respectively.
